Blank lines part the entries; values can stand above or below the molecule they belong to. Activity calls are given as the source filed them. The calls are words filed in the database; no cut-off is given here.
Tests used:
[1] = tested on: HCT-116; test: Cytotoxicity against human HCT116 cells after 72 hrs by MTT assay; assay type: functional; conditions: HCT-116, 72 h
Method in brief: (§1)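 Cells were seeded 24 h before dosing and exposed continuously for 72 h. Growth was read by colorimetric MTS assay and expressed relative to vehicle-treated controls set at 100. GI50 is the level giving 50% growth inhibition, from at least two independent determinations. HCT116 and siTop1 cells were kept in RPMI 1640/10% FBS with 100 μg/mL hygromycin; RC0.1 in RPMI 1640/10% FBS.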

[2] = tested on: HCT-116; test: Induction of DNA damage in human HCT116 cells assessed as induction of histone gamma-H2AX level at 1 uM after 1 hr by flow cytometry
[3] = tested on: HCT-116; test: Cytotoxicity against human HCT116 cells transfected with Top1-siRNA after 72 hrs by MTT assay; assay type: functional; conditions: HCT-116, 72 h; method in brief: as §1
[4] = Cytotoxicity against human RC0.1 cells after 72 hrs by MTT assay; assay type: functional; method in brief: as §1
[5] = tested on: DU-145; test: Cytotoxicity against human DU145 cells after 72 hrs by MTT assay; assay type: functional; conditions: DU-145, 72 h; method in brief: as §1
[6] = tested on: MCF7; test: Cytotoxicity against human MCF7 cells by SRB assay; assay type: functional
[7] = tested on: HOP-62; test: Cytotoxicity against human HOP62 cells by SRB assay; assay type: functional
[8] = tested on: SN12C; test: Cytotoxicity against human SN12C cells by SRB assay; assay type: functional
[9] = tested on: HCT-116; test: Cytotoxicity against human HCT116 cells by SRB assay; assay type: functional
[10] = tested on: DU-145; test: Cytotoxicity against human DU145 cells by SRB assay; assay type: functional
[11] = tested on: UACC-62; test: Cytotoxicity against human UACC62 cells by SRB assay; assay type: functional
[12] = biological target: T1, DNA topoisomerase 1 (Homo sapiens) (UniProt P11387); test: Inhibition of human recombinant topoisomerase 1 using radiolabeled DNA as substrate at 100 uM after 20 mins by SDS-PAGE
T1 sequence (whole entry): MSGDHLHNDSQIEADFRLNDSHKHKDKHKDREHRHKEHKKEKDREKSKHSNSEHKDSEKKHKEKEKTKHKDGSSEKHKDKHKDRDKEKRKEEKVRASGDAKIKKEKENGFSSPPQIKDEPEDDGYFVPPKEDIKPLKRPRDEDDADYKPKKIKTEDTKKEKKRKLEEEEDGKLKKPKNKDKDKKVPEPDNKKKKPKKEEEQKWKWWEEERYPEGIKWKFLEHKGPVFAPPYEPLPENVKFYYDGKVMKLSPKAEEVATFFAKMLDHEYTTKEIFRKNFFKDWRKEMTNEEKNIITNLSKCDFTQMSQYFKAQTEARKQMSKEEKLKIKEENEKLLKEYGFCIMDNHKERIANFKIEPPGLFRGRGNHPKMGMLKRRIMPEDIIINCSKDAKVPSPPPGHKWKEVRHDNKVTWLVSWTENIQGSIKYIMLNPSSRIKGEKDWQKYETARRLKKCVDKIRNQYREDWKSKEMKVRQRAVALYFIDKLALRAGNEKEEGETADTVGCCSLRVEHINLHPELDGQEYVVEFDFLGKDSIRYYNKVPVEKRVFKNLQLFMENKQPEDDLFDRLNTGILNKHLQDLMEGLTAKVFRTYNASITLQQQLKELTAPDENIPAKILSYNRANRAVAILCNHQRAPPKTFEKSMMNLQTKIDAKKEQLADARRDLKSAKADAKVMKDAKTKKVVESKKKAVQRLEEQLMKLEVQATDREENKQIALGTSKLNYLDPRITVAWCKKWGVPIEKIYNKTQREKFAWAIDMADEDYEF
Method in brief: (§2)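 A 117 bp oligonucleotide was 3′-end-labelled with [α-32P]dGTP by Klenow fill-in. Reactions were stopped with 0.5% SDS and run on 20% denaturing polyacrylamide gels. Cleavage bands were scored visually on a semiquantitative scale.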

[13] = biological target: T1, DNA topoisomerase 1 (Homo sapiens); test: Inhibition of human recombinant topoisomerase 1 using radiolabeled DNA as substrate after 20 mins by SDS-PAGE; method in brief: as §2
[14] = tested on: OVCAR-3; test: Cytotoxicity against human OVCAR3 cells by SRB assay; assay type: functional
[15] = biological target: T1, DNA topoisomerase 1 (Homo sapiens); test: Inhibition of human recombinant topoisomerase 1 using radiolabeled DNA as substrate at 0.1 to 100 uM after 20 mins by SDS-PAGE
Method in brief: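 Baculovirus-purified human recombinant Top1 with ~2 nM of a 117 bp oligonucleotide, 3′-end-labeled with [α-32P]dGTP by Klenow fill-in. Drugs at 0.1, 1, 10, 100 μM; 25 °C, 20 min. Stopped with 0.5% SDS, run on 20% denaturing PAGE, phosphorimaged. Cleavage bands scored visually against camptothecin standard.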

[16] = tested on: SF-539; test: Cytotoxicity against human SF539 cells by SRB assay; assay type: functional
[17] = biological target: T1, DNA topoisomerase 1 (Homo sapiens); test: Inhibition of human recombinant topoisomerase 1 in human HCT116 cells assessed as DNA-protein cross linking at 1 uM incubated for 1 hr followed by compound washout measured after 1 hr; assay type: cell-based; conditions: HCT-116
Method in brief: (§3)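 In HCT116 cells, Top1 cleavage complexes were quantified as DNA–protein cross-links by alkaline elution, plotting the fraction of DNA retained on the filter against time. Persistence was read 1 h after drug removal. The negative control was untreated cells given 30 Gy irradiation to create strand breaks.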

[18] = Cytotoxicity against human KB 3.1 cells after 72 hrs by MTT assay; assay type: functional; conditions: KB 3-1, 72 h; method in brief: as §1
[19] = Cytotoxicity against human mitoxantrone-resistant H460 cells after 72 hrs by MTT assay; assay type: functional; conditions: NCI-H460, 72 h; method in brief: as §1
[20] = tested on: HCT-116; test: Resistance ratio of GI50 for human HCT116 cells transfected with Top1-siRNA to GI50 for human HCT116 cells; assay type: functional
Method in brief: (§4)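 Relative resistance = GI50 in the resistant subline divided by GI50 in the parental line. Both GI50s came from 72 h continuous-exposure MTS growth assays, each based on at least two independent determinations.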

[21] = biological target: T1, DNA topoisomerase 1 (Homo sapiens); test: Inhibition of human recombinant topoisomerase 1 in human HCT116 cells assessed as reversal of topoisomerase 1-DNA cleavage complex stabilization at 1 uM incubated for 1 hr followed by compound washout measured up to 6 hrs by DNA immunoblotting analysis; assay type: cell-based; conditions: HCT-116
Method in brief: (§5)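 10^6 HCT116 cells were treated with 1 μM for 1 h, and for reversal were held in drug-free medium for the set times. Cells were lysed with DNAzol and genomic DNA was isolated and sonicated. Serial dilutions were slot-blotted onto membranes and Top1–DNA complexes detected with the C21 anti-Top1 monoclonal antibody by immunoblotting (ICE method).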

[22] = Cytotoxicity against human H460 cells after 72 hrs by MTT assay; assay type: functional; conditions: NCI-H460, 72 h; method in brief: as §1
[23] = tested on: DU-145; test: Resistance ratio of GI50 for human RC0.1 cells to GI50 for human DU145 cells; assay type: functional; method in brief: as §4
[24] = tested on: HCT-116; test: Cell cycle arrest in human HCT116 cells at 1 uM after 1 hr by propidium iodide staining-based FACS analysis; assay type: functional
Method in brief: (§6)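 HCT116 cells exposed to 1 μM drug for 1 h, then kept in drug-free medium for the stated times. Fixed cells were stained with propidium iodide and analysed by flow cytometry for DNA content histograms. Phase distributions were computed from the histograms.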

[25] = Cytotoxicity against vinblastine-resistant human KBV1 cells after 72 hrs by MTT assay; assay type: functional; conditions: KB-V1, 72 h; method in brief: as §1
[26] = Resistance ratio of GI50 for human mitoxantrone-resistant H460 cells to GI50 for human H460 cells; assay type: functional; method in brief: as §4
[27] = tested on: HCT-116; test: Cell cycle arrest in human HCT116 cells at 1 uM incubated for 1 hr followed by compound washout measured up to 1 hr by propidium iodide staining-based FACS analysis; assay type: functional; method in brief: as §6
[28] = tested on: HCT-116; test: Cell cycle arrest in human HCT116 cells assessed as accumulation at S phase at 1 uM incubated for 1 hr followed by compound washout measured after 3 hrs by propidium iodide staining-based FACS analysis; assay type: functional; method in brief: as §6
[29] = biological target: T1, DNA topoisomerase 1 (Homo sapiens); test: Inhibition of human recombinant topoisomerase 1 in human HCT116 cells assessed as reversal of topoisomerase 1-DNA cleavage complex stabilization at 1 uM incubated for 1 hr followed by compound washout measured after 24 hrs by DNA immunoblotting analysis; assay type: cell-based; conditions: HCT-116; method in brief: as §5
[30] = Resistance ratio of GI50 for vinblastine-resistant human KBV1 cells to GI50 for human KB 3.1 cells; assay type: functional
[31] = biological target: T1, DNA topoisomerase 1 (Homo sapiens); test: Inhibition of human recombinant topoisomerase 1 in human HCT116 cells assessed as DNA-protein cross linking at 1 uM after 1 hr; assay type: cell-based; conditions: HCT-116; method in brief: as §3
[32] = tested on: HCT-116; test: Cell cycle arrest in human HCT116 cells assessed as accumulation at G2 phase at 1 uM incubated for 1 hr followed by compound washout measured after 6 to 48 hrs by propidium iodide staining-based FACS analysis; assay type: functional; method in brief: as §6
[33] = biological target: T1, DNA topoisomerase 1 (Homo sapiens); test: Inhibition of human recombinant topoisomerase 1 in human HCT116 cells assessed as stabilization of topoisomerase 1-DNA cleavage complex at 1 uM after 1 hr by DNA immunoblotting analysis; assay type: cell-based; conditions: HCT-116; method in brief: as §5

Structure (SMILES): CC[C@@]1(O)C(=O)OCc2c1cc1n(c2=O)Cc2cc3ccccc3nc2-1 [CAMPTOTHECIN]
GI50 [1]: 17.4 nM
Activity [2]: 40.9%
GI50 [3]: 35.5 nM
GI50 [4]: > 1000 nM
GI50 [5]: 18.2 nM
GI50 [6]: 13 nM

Structure (SMILES): COc1cc2c3c(n(C)c(=O)c2cc1OC)-c1cc2c(cc1C3=O)OCO2
GI50 [7]: 1300 nM
GI50 [8]: 68 µM
GI50 [9]: 35 µM
GI50 [10]: 37 µM
GI50 [11]: 4.2 µM
inhibition [12]: Active

Structure (SMILES): COc1cnc2c(c1)C(=O)c1c-2n(CCCN(C)C)c(=O)c2cc(OC)c(OC)cc12
inhibition [13]: Active

Structure (SMILES): COc1cccc2c1C(=O)c1c(O)c3c(c(O)c1C2=O)C[C@@](O)(C(=O)CO)C[C@@H]3O[C@H]1C[C@H](N)[C@H](O)[C@H](C)O1 [DOXORUBICIN]
GI50 [18]: 676 nM
GI50 [25]: > 1000 nM

Second part, led by results:

inhibition [15]: Active
Structure (SMILES): COc1cnc2c(c1)C(=O)c1c-2n(CCCNCCO)c(=O)c2cc([N+](=O)[O-])ccc12
GI50 [7]: < 10 nM
GI50 [8]: < 0.01 µM
GI50 [9]: < 0.01 µM
GI50 [14]: 35 nM
GI50 [10]: < 0.01 µM
GI50 [11]: < 0.01 µM
GI50 [16]: 14 nM
GI50 [6]: < 10 nM

inhibition [17]: Active
inhibition [13]: Active
inhibition [21]: Active
inhibition [29]: Active
inhibition [31]: Active
inhibition [33]: Active
Structure (SMILES): COc1cnc2c(c1)C(=O)c1c-2n(CCCN2CCOCC2)c(=O)c2cc([N+](=O)[O-])ccc12
GI50 [1]: 126 nM
GI50 [18]: 562 nM
Activity [2]: 37.6%
GI50 [19]: 178 nM
RatioGI50 [20]: 0.89
GI50 [3]: 112 nM
GI50 [4]: 1050 nM
GI50 [22]: 33.9 nM
RatioGI50 [23]: 7.41
Activity [24]: Active
GI50 [25]: 417 nM
RatioGI50 [26]: 5.25
Activity [27]: Active
GI50 [5]: 141 nM
Activity [28]: Active
RatioGI50 [30]: 0.74
Activity [32]: Active

inhibition [13]: Active
Structure (SMILES): O=C1c2cccnc2-c2c1c1ccc([N+](=O)[O-])cc1c(=O)n2CCCN1CCOCC1

— ChEMBL document CHEMBL3124896, “Optimization of the lactam side chain of 7-azaindenoisoquinoline topoisomerase I inhibitors and mechanism of action studies in cancer cells” (2014)
